Among the data in ChEMBL document CHEMBL1142952, “Design, synthesis, and activity of 2-imidazol-1-ylpyrimidine derived inducible nitric oxide synthase dimerization inhibitors” (J Med Chem, 2007) are Ratio IC50, IC50 and Activity values, retold here.

The source made the active and inactive calls. How the calls were made is not given here.

The subject of test [1] is BSC-1. Put plainly: Selectivity ratio, IC50 for ecNOS/IC50 for iNOS using vaccinia virus-induced system in BSC1 cells. The format is cell-based. The following applies: Homo sapiens. Put shortly:
(§1)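 For each compound, the IC50 against bcNOS (b/i) or ecNOS (e/i) is divided by the iNOS IC50 from the same BSC-1 vaccinia system.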

Test [2] concerns Sf9. Put plainly: Selectivity ratio, IC50 for bcNOS/IC50 for iNOS using tetracycline-induced system in SF9 cells. It is filed as cell-based. To be noted: Homo sapiens. Put shortly: (§2)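 SF9 cells carrying a tetracycline-induced system expressing one NOS isoform (iNOS, ecNOS or bcNOS); cellular NO formation inhibition measured, compounds up to 10 µM.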
In test [3] the test system is BSC-1. Nature of the test: Selectivity ratio, IC50 for bcNOS/IC50 for iNOS using vaccinia virus-induced system in BSC1 cells. The format is cell-based. To be noted: Homo sapiens. The procedure, abridged: as §1
Test [4] concerns the target Nitric oxide synthase, inducible (Homo sapiens, UniProt P35228). Nature of the test: Inhibition of cytokine-induced iNOS expressed in human A172 cells assessed as inhibition of NO formation. It is filed as cell-based, A 172.
Test [5] concerns the target Nitric oxide synthase, inducible (Rattus norvegicus) (UniProt Q06518). Put plainly: Activity against rat cerebellum iNOS upto 1 uM.
For test [6], the system named is Sf9. Nature of the test: Selectivity ratio, IC50 for ecNOS/IC50 for iNOS using tetracycline-induced system in SF9 cells. It is filed as cell-based. The following applies: Homo sapiens. Put shortly:
as §2

The nature of test [7]: Inhibition of vaccinia virus system-induced human NOS expressed in BSC1 cells. It is filed as cell-based. To be noted: bsc-1.
The nature of test [8]: Inhibition of tetracycline system-induced human NOS expressed in SF9 cells. Put shortly:
as §2

Sequence of Nitric oxide synthase, inducible (P35228 whole entry): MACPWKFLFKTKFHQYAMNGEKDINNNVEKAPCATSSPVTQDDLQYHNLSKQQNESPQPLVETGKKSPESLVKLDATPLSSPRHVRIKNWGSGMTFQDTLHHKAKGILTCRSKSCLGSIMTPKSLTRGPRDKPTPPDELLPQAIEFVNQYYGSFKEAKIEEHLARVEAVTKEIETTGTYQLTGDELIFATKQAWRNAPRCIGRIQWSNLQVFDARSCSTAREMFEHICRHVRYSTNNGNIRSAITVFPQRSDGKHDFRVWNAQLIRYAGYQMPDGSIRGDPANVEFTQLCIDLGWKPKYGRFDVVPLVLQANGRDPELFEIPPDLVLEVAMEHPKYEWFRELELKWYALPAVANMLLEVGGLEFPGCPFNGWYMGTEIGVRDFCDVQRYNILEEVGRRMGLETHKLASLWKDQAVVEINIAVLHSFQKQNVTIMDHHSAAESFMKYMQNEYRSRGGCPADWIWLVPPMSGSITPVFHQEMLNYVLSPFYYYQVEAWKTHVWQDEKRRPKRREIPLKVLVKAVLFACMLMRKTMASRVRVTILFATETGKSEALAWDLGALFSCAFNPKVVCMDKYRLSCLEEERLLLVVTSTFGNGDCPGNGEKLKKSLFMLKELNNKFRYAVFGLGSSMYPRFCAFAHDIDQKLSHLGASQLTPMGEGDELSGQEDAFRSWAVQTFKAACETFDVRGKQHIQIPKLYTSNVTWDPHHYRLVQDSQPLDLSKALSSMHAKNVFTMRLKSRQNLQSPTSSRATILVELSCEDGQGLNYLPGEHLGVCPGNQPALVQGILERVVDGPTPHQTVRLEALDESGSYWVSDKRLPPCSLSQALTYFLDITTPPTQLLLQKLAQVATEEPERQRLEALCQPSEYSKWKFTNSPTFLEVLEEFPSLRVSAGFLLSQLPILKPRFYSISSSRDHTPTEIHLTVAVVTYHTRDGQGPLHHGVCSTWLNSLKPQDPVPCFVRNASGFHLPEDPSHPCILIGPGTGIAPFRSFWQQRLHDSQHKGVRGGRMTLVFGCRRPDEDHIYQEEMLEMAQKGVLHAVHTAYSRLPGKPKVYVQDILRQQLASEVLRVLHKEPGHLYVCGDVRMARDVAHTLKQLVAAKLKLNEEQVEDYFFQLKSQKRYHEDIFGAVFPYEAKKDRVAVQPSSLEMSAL
Sequence of Nitric oxide synthase, inducible (Rattus norvegicus) (Q06518 whole entry): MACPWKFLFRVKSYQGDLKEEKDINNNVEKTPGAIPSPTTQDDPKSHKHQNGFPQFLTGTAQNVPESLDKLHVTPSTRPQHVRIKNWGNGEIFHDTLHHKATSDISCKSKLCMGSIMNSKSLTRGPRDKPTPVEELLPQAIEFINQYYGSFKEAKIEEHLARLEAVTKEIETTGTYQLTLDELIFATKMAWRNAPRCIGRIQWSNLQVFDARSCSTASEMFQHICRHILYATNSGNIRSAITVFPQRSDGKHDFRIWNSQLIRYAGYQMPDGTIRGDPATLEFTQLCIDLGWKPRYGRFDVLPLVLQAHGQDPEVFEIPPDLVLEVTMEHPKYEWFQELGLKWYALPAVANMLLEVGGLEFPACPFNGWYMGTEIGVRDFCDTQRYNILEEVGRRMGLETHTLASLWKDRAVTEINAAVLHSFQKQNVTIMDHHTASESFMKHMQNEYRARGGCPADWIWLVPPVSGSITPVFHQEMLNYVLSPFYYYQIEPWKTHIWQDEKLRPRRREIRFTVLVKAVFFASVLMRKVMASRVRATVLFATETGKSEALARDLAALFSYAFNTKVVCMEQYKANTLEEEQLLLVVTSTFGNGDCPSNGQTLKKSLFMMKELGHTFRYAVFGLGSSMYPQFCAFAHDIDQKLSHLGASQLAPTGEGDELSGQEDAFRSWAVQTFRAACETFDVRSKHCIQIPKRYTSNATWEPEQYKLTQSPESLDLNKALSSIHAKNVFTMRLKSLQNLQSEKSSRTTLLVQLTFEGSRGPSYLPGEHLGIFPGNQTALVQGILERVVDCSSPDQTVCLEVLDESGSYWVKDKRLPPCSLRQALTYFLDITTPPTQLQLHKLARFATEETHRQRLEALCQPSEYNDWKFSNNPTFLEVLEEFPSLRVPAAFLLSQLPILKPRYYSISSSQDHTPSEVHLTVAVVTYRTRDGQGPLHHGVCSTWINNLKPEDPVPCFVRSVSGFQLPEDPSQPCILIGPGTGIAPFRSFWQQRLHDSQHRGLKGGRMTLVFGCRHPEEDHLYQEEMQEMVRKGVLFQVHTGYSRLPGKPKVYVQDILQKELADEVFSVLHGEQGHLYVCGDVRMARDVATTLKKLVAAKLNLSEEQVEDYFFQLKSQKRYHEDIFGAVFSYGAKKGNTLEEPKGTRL

As to `CCc1cc(N2CCC[C@@H]2C(=O)NCCc2ccc3c(c2)OCO3)nc(-n2ccnc2)n1`, the Ratio IC50 in test [1] is more than 3800; in test [2], 280; in test [3], 67; in test [6], 170. The IC50 was found to be 0.52 nM in test [4], 25 nM in test [7] and 16 nM in test [8]. The outcome in test [5] was inactive.

As to `Cc1cc(N2CCN(C(=O)C(C)C)C(CC(=O)NCc3ccc4c(c3)OCO4)C2)nc(-n2ccnc2)n1` (stereo unspecified), the Ratio IC50 in test [1] was more than 300; in test [2], 120; in test [3], 80; in test [6], 240. Further, the 50% inhibitory concentration (IC50) in test [4] came out at 1.9 nM; in test [7], 80 nM; in test [8] it was 46 nM. The result in test [5] was inactive.

Turning to `O=C(NCCc1ccc2c(c1)OCO2)[C@H]1CCCN1c1ccnc(-n2ccnc2)n1`, the Ratio IC50 in test [1] was more than 2000; in test [2], 74; in test [3], 19; in test [6] it was 181. Further, the IC50 was found to be 0.48 nM in test [4], 25 nM in test [7] and 11 nM in test [8]. Besides, the outcome in test [5] was inactive.

As for `O=C(C[C@H]1CCCN1c1ccnc(-n2ccnc2)n1)NCc1ccc2c(c1)OCO2`, the Ratio IC50 in test [1] was 2900; in test [2], 6; in test [3], 5; in test [6], 47. The IC50 came out at 0.28 nM in test [4], 5.6 nM in test [7] and 5.5 nM in test [8]. In addition, the outcome in test [5] was inactive.

Regarding `Cc1cc(N2CCN(C(=O)C(C)C)[C@H](CC(=O)NCc3ccc4c(c3)OCO4)C2)nc(-n2ccnc2)n1`, the Ratio IC50 in test [1] is more than 400; in test [2] it was 80; in test [3] it was 29; in test [6], 74. In addition, the IC50 worked out at 0.75 nM in test [4], 350 nM in test [7] and 130 nM in test [8]. Further, in test [5], the result was inactive.

For the compound `Cc1cc(N2CCC[C@@H]2CC(=O)NCc2ccc3c(c2)OCO3)nc(-n2ccnc2)n1`, the Ratio IC50 in test [1] was 1000; in test [2], 27; in test [3], 8; in test [6] it was 91. The figures for the half-maximal inhibitory concentration (IC50) in test [4], in test [7] and in test [8] were 0.12 nM, 5.9 nM and 4.5 nM, respectively. Further, the outcome in test [5] was inactive.

As for `O=C(CC1CCCCN1c1cc(-n2ccnc2)nc(-n2ccnc2)n1)NCc1ccc2c(c1)OCO2` (stereo unspecified), the Ratio IC50 in test [1] worked out at 130; in test [3], 13. Also, the IC50 in test [4] was 35 nM; in test [7], 515 nM. Besides, in test [5], the result was inactive.

On to `CN1CCN(c2ccnc(-n3ccnc3)n2)C(CC(=O)NCc2ccc3c(c2)OCO3)C1` (stereo unspecified), for which the Ratio IC50 in test [1] was 1300; in test [3], 2. In addition, the concentration for half-maximal inhibition (IC50) in test [4] came to 0.48 nM; in test [7], 11 nM. Besides, the result in test [5] was inactive.

On to `COc1ccc(CCNC(=O)CC2CCCCN2c2ccnc(-n3ccnc3)n2)cc1` (stereo unspecified), for which the Ratio IC50 in test [1] was more than 1000; in test [3], 8. Also, the half-maximal inhibitory concentration (IC50) in test [4] was 3.5 nM; in test [7], 42 nM. The outcome in test [5] was inactive.

Turning to `O=C(CC1CN(C(=O)Oc2ccccc2)CCN1c1ccnc(-n2ccnc2)n1)NCc1ccc2c(c1)OCO2` (stereo unspecified), the Ratio IC50 in test [1] worked out at 700; in test [3], 5. In addition, the results for the IC50 in test [4] and in test [7] were 1.4 nM and 16 nM, respectively. Further, the result in test [5] was inactive.

`O=C(CC1CCCCN1c1cc(Cl)nc(-n2ccnc2)n1)NCc1ccc2c(c1)OCO2` (stereo unspecified): the Ratio IC50 in test [1] came out at 1100; in test [3], 5. Moreover, the IC50 in test [4] was 0.49 nM; in test [7] it was 9 nM. In test [5], the outcome was inactive.

Take `O=C(CC1CN(c2cccc(F)n2)CCN1c1ccnc(-n2ccnc2)n1)NCc1ccc2c(c1)OCO2` (stereo unspecified): the Ratio IC50 in test [1] came to 850; in test [3], 6. Besides, the IC50 in test [4] came out at 0.28 nM; in test [7], 10 nM. Moreover, in test [5], the result was inactive.

`O=C(CC1CCCCN1c1cc(C(F)(F)F)nc(-n2ccnc2)n1)NCc1ccc2c(c1)OCO2` (stereo unspecified): the Ratio IC50 in test [1] was more than 310; in test [3] it was more than 31. The values for the IC50 in test [4] and in test [7] were 180 nM and 320 nM, respectively. The outcome in test [5] was inactive.

For the compound `CCc1cc(N2CCC[C@@H]2CC(=O)NCc2ccc3c(c2)OCO3)nc(-n2ccnc2)n1`, the Ratio IC50 in test [1] was 7800; in test [2], 18; in test [3], 15; in test [6], 65. Also, the results for the IC50 in test [4], in test [7] and in test [8] were 0.13 nM, 7.5 nM and 7.1 nM, respectively. Also, the result in test [5] was inactive.

Consider `COc1cccc(CNC(=O)CC2CCCCN2c2ccnc(-n3ccnc3)n2)c1` (stereo unspecified), for which the Ratio IC50 in test [1] was more than 430; in test [3], 4. The IC50 is 3.7 nM in test [4] and 230 nM in test [7]. For the same compound, the result in test [5] was inactive.

With `CNC(=O)N1CCN(c2ccnc(-n3ccnc3)n2)C(CC(=O)NCc2ccc3c(c2)OCO3)C1` (stereo unspecified), the Ratio IC50 in test [1] was more than 250; in test [3], 4. For the same compound, the IC50 in test [4] amounted to 1 nM; in test [7], 450 nM. Moreover, the result in test [5] was inactive.

With `O=C(CC1CCCCN1c1nccc(-n2ccnc2)n1)NCc1ccc2c(c1)OCO2` (stereo unspecified), the values for the Ratio IC50 in test [1] and in test [3] were more than 500 and 6, respectively. The figures for the IC50 in test [4] and in test [7] were 52 nM and 220 nM, respectively. In addition, the result in test [5] was inactive.

As for `O=C(CC1CN(Cc2cccc3ccccc23)CCN1c1ccnc(-n2ccnc2)n1)NCc1ccc2c(c1)OCO2` (stereo unspecified), the Ratio IC50 in test [1] is 40; in test [3], 7. The results for the IC50 in test [4] and in test [7] were 69 nM and 120 nM, respectively. Moreover, in test [5], the outcome was inactive.

On to `O=C(CC1CN(Cc2ccco2)CCN1c1ccnc(-n2ccnc2)n1)NCc1ccc2c(c1)OCO2` (stereo unspecified), for which the Ratio IC50 in test [1] stood at 1100; in test [3], 2. In addition, the IC50 in test [4] is 0.58 nM; in test [7], 13 nM. The result in test [5] was inactive.

Regarding `Cc1cc(N2CCN(Cc3ccccc3)C(CC(=O)NCc3ccc4c(c3)OCO4)C2)nc(-n2ccnc2)n1` (stereo unspecified), the Ratio IC50 in test [1] came to 350; in test [3], 130. Further, the IC50 in test [4] is 25 nM; in test [7], 160 nM. For the same compound, in test [5], the result was inactive.

In the case of `Cc1cc(N2CCN(C)C(CC(=O)NCc3ccc4c(c3)OCO4)C2)nc(-n2ccnc2)n1` (stereo unspecified), the Ratio IC50 is more than 350 in test [1] and 72 in test [3]. For the same compound, the IC50 was 12 nM in test [4] and 340 nM in test [7]. For the same compound, the result in test [5] was inactive.

Regarding `O=C(CC1CN(C(=O)c2ccccc2)CCN1c1ccnc(-n2ccnc2)n1)NCc1ccc2c(c1)OCO2` (stereo unspecified), the Ratio IC50 in test [1] turned out to be 220; in test [3], 4. In addition, the figures for the IC50 in test [4] and in test [7] were 0.5 nM and 85 nM, respectively. In addition, the result in test [5] was inactive.

For the compound `CC(=O)N1CCN(c2cc(C)nc(-n3ccnc3)n2)CC1CC(=O)NCc1ccc2c(c1)OCO2` (stereo unspecified), the Ratio IC50 in test [1] is more than 320; in test [3], more than 32. Besides, the IC50 in test [4] is 8.5 nM; in test [7] it was 340 nM. For the same compound, the outcome in test [5] was inactive.

Regarding `CC(C)OC(=O)N1CCN(c2ccnc(-n3ccnc3)n2)C(CC(=O)NCc2ccc3c(c2)OCO3)C1` (stereo unspecified), the Ratio IC50 in test [1] is 800; in test [3], 4. Further, the concentration for half-maximal inhibition (IC50) stood at 1 nM in test [4] and 24 nM in test [7]. Moreover, the outcome in test [5] was inactive.

Turning to `CC(=O)N1CCN(c2ccnc(-n3ccnc3)n2)C(CC(=O)NCc2ccc3c(c2)OCO3)C1` (stereo unspecified), the Ratio IC50 in test [1] is more than 10; in test [3] it was 3. Moreover, the IC50 in test [4] was found to be 1 nM; in test [7] it was 320 nM. For the same compound, the result in test [5] was inactive.

Regarding `CCOC(=O)CN1CCN(c2ccnc(-n3ccnc3)n2)C(CC(=O)NCc2ccc3c(c2)OCO3)C1` (stereo unspecified), the Ratio IC50 in test [1] turned out to be 1700; in test [3], 5. For the same compound, the IC50 in test [4] came to 0.93 nM; in test [7], 4.9 nM. Besides, the outcome in test [5] was inactive.

Take `O=C(CC1CCCCN1c1cc(-n2ccnc2)ncn1)NCc1ccc2c(c1)OCO2` (stereo unspecified): the Ratio IC50 in test [1] is more than 1000; in test [3] it was 19. The IC50 is 10 nM in test [4] and 100 nM in test [7]. The result in test [5] was inactive.

As to `O=C(CC1CN(C(=O)NCc2ccccc2)CCN1c1ccnc(-n2ccnc2)n1)NCc1ccc2c(c1)OCO2` (stereo unspecified), the Ratio IC50 in test [1] worked out at 490; in test [3], 4. Besides, the IC50 worked out at 0.96 nM in test [4] and 72 nM in test [7]. Further, the result in test [5] was inactive.

As for `O=C(CC1CNCCN1c1ccnc(-n2ccnc2)n1)NCc1ccc2c(c1)OCO2` (stereo unspecified), the Ratio IC50 in test [1] was found to be 1200; in test [3], 7. In addition, the IC50 in test [4] is 0.55 nM; in test [7] it was 70 nM. Also, in test [5], the result was inactive.
